In article PMC3580954 (Biopolymers, 2013):
Read-outs that look alike come from different tables or passages of the source. Blank lines part the entries; values can stand above or below the molecule they belong to. Residues, ends and D or L forms follow the SMILES beside them. No end group written: not given here.

Assays:
wt PrRP receptor = molecular target: T1, wt PrRP receptor (Homo sapiens, UniProt P49683); assay: Radioligand displacement; type: binding
T1 sequence (P49683 1-370): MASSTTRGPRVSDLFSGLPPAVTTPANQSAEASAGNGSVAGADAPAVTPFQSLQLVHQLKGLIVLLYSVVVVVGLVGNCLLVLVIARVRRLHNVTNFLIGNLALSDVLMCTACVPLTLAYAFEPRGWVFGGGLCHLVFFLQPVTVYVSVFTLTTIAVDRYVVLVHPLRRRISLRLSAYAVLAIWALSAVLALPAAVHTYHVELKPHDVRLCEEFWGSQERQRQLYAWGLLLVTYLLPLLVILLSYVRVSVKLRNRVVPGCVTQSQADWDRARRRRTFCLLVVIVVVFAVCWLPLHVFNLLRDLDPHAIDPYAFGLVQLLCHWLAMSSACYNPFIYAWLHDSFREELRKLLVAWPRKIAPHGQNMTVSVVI
In short: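 COS-7 cells (1.5 × 10⁶ seeded) were transiently transfected at 60–70% confluency with 4 µg of EYFP-fused human PrRP receptor DNA. About 24 h later, competition binding was run on intact cells against 1 nM N[propionyl³H]hPrRP20. IC50 came from a one-site competition fit, with triplicates.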

wt hPrRP receptor = molecular target: T2, wt hPrRP receptor (Homo sapiens, UniProt P49683); assay: Signal transduction; type: cell-based; details: SD
T2 sequence (P49683 1-370): T1 sequence (P49683 1-370)
In short: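 COS-7 cells were transiently transfected with 0.4 µg plasmid of human PrRP receptor or its site-directed mutant, C-terminally fused to EYFP. One day after transfection and 16 h before stimulation, cells were labelled with 2 µCi/mL [³H]myo-inositol. They were then stimulated with increasing peptide concentrations for 1 h at 37°C in DMEM with 10 mM LiCl, and lysed in 0.1 M NaOH. IP was separated by anion exchange and counted by scintillation. EC50 came from concentration-response curves; runs were in duplicate, repeated ≥2 times.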

PrRP receptor (GPR10) = molecular target: T3, PrRP receptor (GPR10) (Homo sapiens, UniProt P49683); assay: radioligand displacement on transfected COS-7 cells
T3 chain: T1 sequence (P49683 1-370)

Molecule: CC[C@H](C)[C@H](NC(=O)CNC(=O)[C@H](CCCNC(=N)N)NC(=O)[C@H](CO)NC(=O)[C@H](C)NC(=O)[C@H](Cc1ccc(O)cc1)NC(=O)[C@H](Cc1c[nH]c2ccccc12)NC(=O)[C@H](C)NC(=O)[C@@H]1CCCN1C(=O)[C@H](CC(N)=O)NC(=O)[C@@H](NC(=O)[C@H](CC(=O)O)NC(=O)[C@@H]1CCCN1C(=O)[C@@H](N)[C@@H](C)O)[C@@H](C)CC)C(=O)N[C@@H](C)C(=O)N1CCC[C@H]1C(=O)N[C@H](C(=O)NCC(=O)N[C@@H](CCCNC(=N)N)C(=O)N[C@@H](Cc1ccccc1)C(N)=O)C(C)C [A^15PrRP20] (H-TPDINPAWYASRGIAPVGRF-NH2)
IC50 (wt PrRP receptor; SD): 882 ± 376 nM
EC50 (wt hPrRP receptor): 49 ± 12 nM

Molecule: CC[C@H](C)[C@H](NC(=O)CNC(=O)[C@H](CCCNC(=N)N)NC(=O)[C@H](CO)NC(=O)[C@H](C)NC(=O)[C@H](Cc1ccc(O)cc1)NC(=O)[C@H](Cc1c[nH]c2ccccc12)NC(=O)[C@H](C)NC(=O)[C@@H]1CCCN1C(=O)[C@H](CC(N)=O)NC(=O)[C@@H](NC(=O)[C@H](CC(=O)O)NC(=O)[C@@H]1CCCN1C(=O)[C@@H](N)[C@@H](C)O)[C@@H](C)CC)C(=O)N[C@@H](CCCNC(=N)N)C(=O)N1CCC[C@H]1C(=O)N[C@H](C(=O)NCC(=O)N[C@@H](C)C(=O)N[C@@H](Cc1ccccc1)C(N)=O)C(C)C [A^19PrRP20] (H-TPDINPAWYASRGIRPVGAF-NH2)
IC50 (wt PrRP receptor): > 10000 nM
EC50 (wt hPrRP receptor): 1200 ± 231 nM

Molecule: CC[C@H](C)[C@H](NC(=O)CNC(=O)[C@H](CCCNC(=N)N)NC(=O)[C@H](CO)NC(=O)[C@H](C)NC(=O)[C@H](Cc1ccc(O)cc1)NC(=O)[C@H](Cc1c[nH]c2ccccc12)NC(=O)[C@H](C)NC(=O)[C@@H]1CCCN1C(=O)[C@H](CC(N)=O)NC(=O)[C@@H](NC(=O)[C@H](CC(=O)O)NC(=O)[C@@H]1CCCN1C(=O)[C@@H](N)[C@@H](C)O)[C@@H](C)CC)C(=O)N[C@@H](CCCNC(=N)N)C(=O)N1CCC[C@H]1C(=O)N[C@H](C(=O)NCC(=O)N[C@@H](CCCNC(=N)N)C(=O)N[C@@H](C)C(N)=O)C(C)C [A^20PrRP20] (H-TPDINPAWYASRGIRPVGRA-NH2)
IC50 (wt PrRP receptor; SD): 870 ± 288 nM
EC50 (wt hPrRP receptor): 20 ± 5 nM

Molecule: CC[C@H](C)[C@H](N)C(=O)N[C@@H](CC(N)=O)C(=O)N1CCC[C@H]1C(=O)N[C@@H](C)C(=O)N[C@@H](Cc1c[nH]c2ccccc12)C(=O)N[C@@H](Cc1ccc(O)cc1)C(=O)N[C@@H](C)C(=O)N[C@@H](CO)C(=O)N[C@@H](CCCNC(=N)N)C(=O)NCC(=O)N[C@H](C(=O)N[C@@H](CCCNC(=N)N)C(=O)N1CCC[C@H]1C(=O)N[C@H](C(=O)NCC(=O)N[C@@H](CCCNC(=N)N)C(=O)N[C@@H](Cc1ccccc1)C(N)=O)C(C)C)[C@@H](C)CC [PrRP4-20] (H-INPAWYASRGIRPVGRF-NH2)
EC50 (wt hPrRP receptor): 1 ± 0.2 nM

B3: PrRP4-20 (peptide)
chain: INPAWYASRGIRPVGRF-NH2
IC50 (PrRP receptor (GPR10)): 1.2 nM

B4: PrRP8-20 (peptide)
chain: WYASRGIRPVGRF-NH2
IC50 (PrRP receptor (GPR10)): 7 nM

Now from value to molecule:

EC50 (wt hPrRP receptor): 14 ± 2 nM
Molecule: CC[C@H](C)[C@H](N)C(=O)N[C@@H](CCCNC(=N)N)C(=O)N1CCC[C@H]1C(=O)N[C@H](C(=O)NCC(=O)N[C@@H](CCCNC(=N)N)C(=O)N[C@@H](Cc1ccccc1)C(N)=O)C(C)C [PrRP14-20] (H-IRPVGRF-NH2)

IC50 (PrRP receptor (GPR10)): 430 nM
B1: PrRP14-20 (peptide)
chain: IRPVGRF-NH2

IC50 (PrRP receptor (GPR10)): 4.1 nM
B2: PrRP20 (peptide)
chain: TPDINPAWYASRGIRPVGRF-NH2
